Source: PubChem BioAssay
Shown are actives, neighbours in structure and some others; about 1.7% of the full set was active somewhere.
PP5 inh = PP5 (human) phosphatase inhibition | P53041 | purified PP5c, OMFP substrate fluorescence | inhibition, % at 6.7 µM | 0.18% of 320,000 active;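 active = inhibition above the campaign's mean inhibition across all tested compounds plus 3 SD, cut at about 9.5% in these data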
PP1 counter = blocks human PP1-alpha phosphatase, a PP5 counter-screen | P62136 | purified PP1alpha, OMFP fluorescence | inhibition, % at 6.7 µM | 0.9% of 320,000 active | AID 2235;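 active = inhibition above the mean inhibition of all tested compounds plus 3 SD, computed separately for each screening campaign, cut at about 15% in these data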
T cell HTS = T cell immune modulation candidate. AID 2052. 0.068% of 330,000 active. response (vesicle binding), % at 7 µM. 2C CD8+ T cell-vesicle binding, flow cytometry; active compounds read low;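 active = response, share of CD8 T cells binding vesicles, and their 90th percentile fluorescence all below set limits, cut at about 80% in these data, passing the limit was not always enough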;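 also: values below 100% mean blocked vesicle binding to the CD8+ T cells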
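Test system: purified 2C TCR transgenic mouse naive CD8+ T cells. Probe or stimulus: QL9-peptide-loaded Drosophila micro-vesicles bearing Ld, ICAM-1 and B7-1. Incubation: binding step 1.5 h, 37 °C, antibody labelling 20 min, ice. Measured by: flow cytometry of vesicle-bound cells.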
HTR2A ag = agonists of mouse serotonin 5-HT2A receptor (HTR2A). P35363. CHO-K1 mHTR2A beta-arrestin complementation, luminescence; percent of 30 µM serotonin response. activation, % at 7.6 µM. 0.66% of 360,000 active;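 active = activation above a run cutoff, the mean activation of all tested compounds plus 3 SD, cut at about 14% in these data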
Target sequence (P35363 whole entry, looked up): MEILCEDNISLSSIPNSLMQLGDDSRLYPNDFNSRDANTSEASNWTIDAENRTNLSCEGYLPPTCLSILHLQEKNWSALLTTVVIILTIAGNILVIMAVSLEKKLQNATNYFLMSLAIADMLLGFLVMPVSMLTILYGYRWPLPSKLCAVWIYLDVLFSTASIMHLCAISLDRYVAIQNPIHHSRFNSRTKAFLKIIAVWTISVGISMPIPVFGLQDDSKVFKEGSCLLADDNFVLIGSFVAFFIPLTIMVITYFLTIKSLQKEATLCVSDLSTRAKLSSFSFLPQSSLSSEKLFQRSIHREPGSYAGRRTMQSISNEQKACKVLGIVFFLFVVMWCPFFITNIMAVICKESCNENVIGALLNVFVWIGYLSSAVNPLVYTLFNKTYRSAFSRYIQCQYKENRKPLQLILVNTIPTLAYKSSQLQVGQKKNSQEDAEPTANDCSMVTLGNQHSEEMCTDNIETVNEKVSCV
GASC-1 inh = human JMJD2C demethylase inhibition | 0.069% of 330,000 active | Q9H3R0 | inhibition, % at 2.35 µM | GST-JMJD2C(1-420) H3K9me3 demethylation, DELFIA europium;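 active = more than half of a compound's replicate wells show inhibition beyond 50%, single wells judged on their own value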;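 also: signal counts dimethyl H3K9 product captured on neutravidin plate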
Numbers stand for hits; . = inactive; ? = inconclusive; / = not tested or not shown.

SMILES	PP5 inh	PP1 counter	T cell HTS	HTR2A ag	GASC-1 inh
COc1ccc(/C=C/c2cc(O)cc(OC3OC(CO)C(O)C(O)C3O)c2)cc1 (configuration not stated)	/	/	/	.	/
CCOC(=O)Cc1cc(=O)n2[nH]c(C)c(-c3ccccc3)c2n1	.	15	.	.	.
O=C(CN1CCOCC1)Nc1nc(-c2ccc3c(c2)CCN3S(=O)(=O)c2ccccc2)cs1	.	.	.	15	.
COCCN1C[C@@H](CO)O[C@@H](n2cnc3c(NC4CC4)ncnc32)C1	/	/	/	.	/
C[C@H](OC(=O)c1[nH]cnc1C(=O)N1CCN(C(=O)OC(C)(C)C)CC1)c1ccccc1	/	/	.	.	/
CCc1ccc(NC(=O)NNC(=O)c2cc3ccccc3cc2O)cc1	.	15	.	.	.
COc1ccc2[nH]c(=O)c(CN(C3CCCCC3)C(c3nnnn3Cc3ccco3)C(C)C)cc2c1 (configuration not stated)	.	20	.	.	.
CC1CCCN(C(=S)SCC(=O)c2cc(Br)cc(Br)c2O)C1 (configuration not stated)	.	.	.	.	.
C#CCOCCOCCOCCNc1nc(N2CCN(C(=O)[C@H](CCCCN)n3cc([C@@H](N)CC(C)C)nn3)CC2)nc(N2CCN(C(=O)[C@H](Cc3cc4ccccc4[nH]3)n3cc([C@@H](N)Cc4ccc(O)cc4)nn3)CC2)n1	.	17	/	.	.
COc1cccc(CCC(=O)Nc2cccc(S(=O)(=O)N3CCCC3)c2)c1OC	.	.	.	.	.
C/C=C(\C)C(=O)OC1[C@H](OC(C)=O)C2(CO)C(CC1(C)C)C1=CCC3C4(C)CCC(O[C@@H]5O[C@H](C(=O)O)[C@@H](O[C@@H]6O[C@H](CO)[C@@H](O)[C@H](O)[C@H]6O)[C@H](O)[C@H]5O[C@H]5O[C@H](CO)[C@@H](O)[C@H](O)[C@H]5O)[C@](C)(CO)C4CCC3(C)[C@]1(C)C[C@H]2O (some centres not stated)	/	/	/	15	/
O=C(NCCN1CCCCC1)c1ccc(F)cc1Cl	.	.	.	.	.
N#Cc1ccc(NC(=O)Nc2ccc(Oc3ccc(NC(=O)Nc4ccc(C#N)cc4)cc3)cc2)cc1	.	17	.	.	.
Cc1ccc(C2(c3noc(CN(C)Cc4cnn(C)c4)n3)CCCC2)cc1	.	.	.	.	.
O=[N+]([O-])c1ccccc1S(=O)(=O)NCCSCc1ccco1	.	17	.	.	.
O=C(N/N=C/c1cc([N+](=O)[O-])ccc1N1CCCCCC1)c1ccccn1	.	.	.	.	.
COc1ccc(Br)cc1/C(C)=N/NC1=NCCN1	.	.	.	.	.
Clc1cccc(Nc2nc(-c3ccncc3)cs2)c1	.	17	.	.	.
O=S(=O)(Nc1cccc(-n2cnnn2)c1)c1cccc(Cl)c1	.	.	.	.	.
Nc1c(C(=O)Nc2ccc(F)cc2)sc2nc(-c3ccco3)ccc12	.	16	.	.	.
COc1cc(/C=C/C(=O)O[C@H]2[C@H](O[C@@H]3O[C@@H](C)[C@H](O)[C@@H](O)[C@H]3O)[C@@H](O)[C@H](OCCc3ccc(O)c(OC)c3)O[C@@H]2CO)ccc1O	/	/	.	.	/
O=C(NCCc1nc2ccc(Cl)cc2[nH]1)C1CCC(=O)N(Cc2cccc(F)c2)C1 (configuration not stated)	.	.	67	.	.
CC(=NCCCn1ccnc1)c1c(-c2ccccc2)[nH]n(-c2nc3ccccc3s2)c1=O	.	17	.	.	.
COc1ccc(NS(=O)(=O)c2ccc3c(c2)N(C(C)=O)CC(C)S3)c(OC)c1 (configuration not stated)	.	.	.	.	.
CCn1cc(C(=O)O)c(=O)c2cc(F)c(N3CCN(C(=S)NC(=O)c4ccccc4F)CC3)cc21	.	.	.	.	.
SMILES	PP5 inh	PP1 counter	T cell HTS	HTR2A ag	GASC-1 inh
CC1(c2ccccc2)CC(C)(C)N2C(=O)C3(C(C#N)=C(N)Oc4cc(O)ccc43)c3cccc1c32 (configuration not stated)	.	.	.	34	.
O=C(C[C@@H]1C/C=C\CCCC(=O)OC[C@@H]2CCCN2C1=O)NCCO	/	/	.	.	.
CC1C(=O)N(Cc2cn(CC3CCCCC3)nn2)CCS(=O)(=O)N1Cc1ccc(-c2ccccc2)cc1 (configuration not stated)	/	/	/	.	/
Nc1c(C(=O)Nc2ccc(Br)cc2)sc2nc(-c3ccco3)ccc12	.	16	.	.	.
CCOc1ccccc1C(=O)NC(C)CCc1ccccc1 (configuration not stated)	.	.	.	.	.
O=C(Nc1cccc(NC(=O)c2cc([N+](=O)[O-])ccc2Cl)n1)c1cc([N+](=O)[O-])ccc1Cl	.	.	.	21	.
CCCCn1c(Cl)nc2c1c(=O)n(C)c(=O)n2C	.	.	.	.	.
CN1CCN(Cc2nnc(-c3ccccc3)o2)CC1	.	.	.	.	.
O=C(CSC(=S)N1CCCC1)c1cc(Br)cc(Br)c1O	.	.	.	/	58
C#CCOCCOCCOCCNc1nc(N2CCN(C(=O)CCCCCCCCCCNC(=O)[C@@H](CCC(=O)O)n3cc(CCCCCN)nn3)CC2)nc(N2CCN(C(=O)CCCCCCCCCCNC(=O)[C@H](CO)n3cc(CCCCCN)nn3)CC2)n1	.	15	.	.	/
C/C(=N\OC(=O)c1cccc(C(F)(F)F)c1)c1sc(-c2ccccc2)nc1C	.	.	.	.	.
Cn1cccc1-c1nc2ccc(NC(=O)c3cccs3)cc2[nH]1	.	.	.	.	58
COC(=O)c1sc(NC(=O)c2cc3c(s2)CCCC3)nc1C	.	.	.	.	60
Cc1ccc2sc(N(CCCN(C)C)C(=O)c3ccc(S(=O)(=O)N(C)Cc4ccccc4)cc3)nc2c1C	.	17	.	.	?
Cc1c(C(=O)N2CCCCC2)c(S(=O)(=O)N2CCN(c3ccccc3F)CC2)c(C)n1C	.	.	.	.	.
COc1ccc(-n2c(C)cc(/C=N/Nc3nnc(C)n3N)c2C)cc1	.	.	.	.	68
Cc1onc(-c2ccccc2)c1C(=O)NCc1ccc(Cl)cc1	/	/	.	.	.
O=C(O)CN1C(=O)/C(=C\c2cccc(OCc3ccc(Cl)cc3Cl)c2)SC1=S	/	/	.	.	.
CCCCNC(=S)Nc1cccc(S(=O)(=O)NC2=NCCC2)c1	.	16	.	.	.
O=C1NC(Cc2ccccc2)c2nc3cc(F)ccc3c(=O)n2-c2cc(Cl)ccc21 (configuration not stated)	.	.	.	/	.
Cn1c(=O)c2c(nc(Cl)n2CCOc2ccccc2)n(C)c1=O	.	16	.	.	.
CCc1cc2c(-c3ccccc3)cc(=O)oc2cc1OCC(=O)NCC1CCC(C(=O)O)CC1 (configuration not stated)	.	.	.	.	.
Cc1nc(-[n+]2nc(-c3ccncc3)nn2-c2ccccc2)sc1C	/	/	/	.	/
Cc1nc(-c2ccc(C(=O)Nc3cccc(Br)c3)cc2)cs1	.	.	.	.	.
O=C(c1ccco1)N(CCC(c1ccccc1)c1ccco1)Cc1ccco1 (configuration not stated)	.	17	.	.	.
CCc1nnc(N/N=C/c2cc(Br)c(O)cc2O)n1N	.	.	.	.	58
COc1ccc(C2=NN(C(=O)COC(=O)c3ccc(NC(=O)CC#N)cc3)C(c3ccco3)C2)cc1 (configuration not stated)	.	16	.	.	.
N#Cc1c(-c2ccccc2)nc(SCc2cccc(Cl)c2)[nH]c1=O	.	17	/	.	.
